Test results reported in ChEMBL document CHEMBL1149387, “Novel potent hepatitis C virus NS3 serine protease inhibitors derived from proline-based macrocycles” (J Med Chem, 2006).
Numbered stars: 1 amine (or outer) side, 2 acyl side, 3 side chain; on linkers, the order of the positions; unused ones are H or OH. Square brackets hold non-standard residues; d marks the D form. Peptide text beside a SMILES is read from it. * marks the point of attachment. Hyp = O=C(O)[C@@H]1C[C@@H](O)CN1; X1 = CCCC(N[*:1])C(=O)C(=O)[*:2]; Chg = N[C@H](C(=O)O)C1CCCCC1; Phg = N[C@H](C(=O)O)c1ccccc1; Boc = CC(C)(C)OC(=O)*; tBu = CC(C)(C)*

Key:
NS3 = NS3 (Hepatitis C virus, UniProt A3EZJ3); assay: Inhibitory activity against HCV NS3 protease; set-up: species or system Hepacivirus hominis
Procedure, shortened: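 Continuous assay with a single-chain NS3 serine protease carrying tethered NS4A. Values are reported as Ki*, the equilibrium constant that reflects the reversible covalent bond formed between the inhibitor ketone and the active-site serine, plus other enzyme–inhibitor contacts. Most inhibitors were tested as an inseparable mixture of two diastereomers at the P1 R-centre.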

[1] = AUC in sc dosed rat; format: ADME, organism-based; settings: plasma
[2] = AUC in orally dosed rat; format: ADME, organism-based; settings: plasma, po
[3] = Oral bioavailability in rat; format: ADME, organism-based; settings: in vivo
[4] = AUC in iv dosed rat; format: ADME, organism-based; settings: plasma
Hepatitis C virus = assay: Inhibition of HCV replication in a cellular replicon assay; format: functional, organism-based, Hepacivirus hominis
[5] = Selectivity for HNE over HCV NS3 protease
[6] = Bioavailability in sc dosed rat; format: ADME, organism-based; settings: in vivo

Sequence of NS3 (A3EZJ3 whole entry): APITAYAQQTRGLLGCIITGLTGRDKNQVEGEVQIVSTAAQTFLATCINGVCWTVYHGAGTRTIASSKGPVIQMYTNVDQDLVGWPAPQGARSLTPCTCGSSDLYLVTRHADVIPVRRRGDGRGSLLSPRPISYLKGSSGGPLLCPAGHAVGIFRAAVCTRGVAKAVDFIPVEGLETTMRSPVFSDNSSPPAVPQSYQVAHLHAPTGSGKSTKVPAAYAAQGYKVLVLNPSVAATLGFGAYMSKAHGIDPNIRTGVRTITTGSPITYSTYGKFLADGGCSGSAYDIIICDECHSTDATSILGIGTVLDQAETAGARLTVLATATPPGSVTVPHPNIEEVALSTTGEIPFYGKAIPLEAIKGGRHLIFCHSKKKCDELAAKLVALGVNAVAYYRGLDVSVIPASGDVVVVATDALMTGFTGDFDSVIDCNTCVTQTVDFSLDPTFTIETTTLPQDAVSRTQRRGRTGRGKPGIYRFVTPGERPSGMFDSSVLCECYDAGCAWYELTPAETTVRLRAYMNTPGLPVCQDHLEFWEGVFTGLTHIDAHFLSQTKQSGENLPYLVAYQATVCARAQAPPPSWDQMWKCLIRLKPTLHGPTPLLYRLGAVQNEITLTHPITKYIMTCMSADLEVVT

Row | Structure (SMILES) | Ki (NS3) | other results
1 | CCCC(NC(=O)[C@@H]1C[C@@H](OC(C)(C)C)CN1C(=O)[C@@H](NC(=O)OC(C)(C)C)C1CCCCC1)C(=O)C(=O)NCC(=O)N[C@H](C(N)=O)c1ccccc1 (some centres not stated) (Boc-[Chg][Hyp](tBu)[X1]G[Phg]-NH2) | 220 nM | –
2 | CCCC(NC(=O)[C@@H]1C[C@@H]2CN1C(=O)[C@H](C1CCCCC1)NC(=O)Cc1cccc(c1)OCCCO2)C(=O)C(=O)NCC(=O)NCc1ccccc1 (some centres not stated) | 1100 nM | –
3 | CCCC(NC(=O)[C@@H]1C[C@@H]2CN1C(=O)[C@H](C1CCCCC1)NC(=O)Cc1cccc(c1)OCCC(C)(C)O2)C(=O)C(=O)NCC(=O)OCc1ccccc1 (some centres not stated) | 88 nM | –
4 | CCCC(NC(=O)[C@@H]1C[C@@H]2CN1C(=O)[C@H](C1CCCCC1)NC(=O)Cc1cccc(c1)OCCCO2)C(=O)C(=O)O (some centres not stated) | 6100 nM | –
5 | C=CCNC(=O)C(=O)C(CCC)NC(=O)[C@@H]1C[C@@H]2CN1C(=O)[C@H](C1CCCCC1)NC(=O)Cc1cccc(c1)OCCC(C)(C)O2 (some centres not stated) | 530 nM | AUC [1]: 34.7 µM·h; AUC [2]: 26.3 µM·h; bioavailability [3]: 97%; AUC [4]: 13.6 µM·h; IC50 (Hepatitis C virus): 400 nM
6 | CCCC(NC(=O)[C@@H]1C[C@@H]2CN1C(=O)[C@H](C1CCCCC1)NC(=O)Cc1cccc(c1)OCCCO2)C(=O)C(=O)NC (some centres not stated) | 9900 nM | –
7 | CCCC(NC(=O)[C@@H]1C[C@@H]2CN1C(=O)[C@H](C1CCCCC1)NC(=O)Cc1cccc(c1)OCCCO2)C(=O)C(=O)NCC(=O)O (some centres not stated) | 7400 nM | –
8 | CCCC(NC(=O)[C@@H]1C[C@@H]2CN1C(=O)[C@H](C1CCCCC1)NC(=O)Cc1cccc(c1)OCCC(C)(C)O2)C(=O)C(=O)NCC(=O)O (some centres not stated) | 720 nM | –
9 | CCCC(NC(=O)[C@@H]1C[C@@H]2CN1C(=O)[C@H](C1CCCCC1)NC(=O)Cc1cccc(c1)OCCCO2)C(=O)C(=O)NCC(=O)OCc1ccccc1 (some centres not stated) | 430 nM | –
10 | CCCC(NC(=O)[C@@H]1C[C@@H]2CN1C(=O)[C@H](C1CCCCC1)NC(=O)Cc1cccc(c1)OCCCO2)C(=O)C(=O)NCC(=O)N[C@H](CO)c1ccccc1 (some centres not stated) | 60 nM | –
11 | CCCC(NC(=O)[C@@H]1C[C@@H]2CN1C(=O)[C@H](C1CCCCC1)NC(=O)Cc1cccc(c1)OCCC(C)(C)O2)C(=O)C(N)=O (some centres not stated) | 220 nM | AUC [2]: 0.3 µM·h
12 | CCCC(NC(=O)[C@@H]1C[C@@H]2CN1C(=O)[C@H](C1CCCCC1)NC(=O)Cc1cccc(c1)OCCCO2)C(=O)C(=O)NCC(=O)N[C@H](C#N)c1ccccc1 (some centres not stated) | 310 nM | –
13 | C=CCNC(=O)C(=O)C(CCC)NC(=O)[C@@H]1C[C@@H]2CN1C(=O)[C@H](C1CCCCC1)NC(=O)Cc1cccc(c1)OCCCO2 (some centres not stated) | 10000 nM | –

The next lines start with results.

Row | Ki (NS3) | Structure (SMILES) | other results
14 | 500 nM | CCC[C@@H](NC(=O)[C@@H]1C[C@@H]2CN1C(=O)[C@H](C1CCCCC1)NC(=O)Cc1cccc(c1)OCCCO2)C(=O)C(=O)NCC(=O)N[C@H](C(=O)N(C)C)c1ccccc1 | –
15 | 16 nM | CCCC(NC(=O)[C@@H]1C[C@@H]2CN1C(=O)[C@H](C1CCCCC1)NC(=O)Cc1cccc(c1)OCCC(C)(C)O2)C(=O)C(=O)NCC(=O)N[C@H](C(=O)OC(C)(C)C)c1ccccc1 (some centres not stated) | –
16 | 269 nM | CCCC(NC(=O)[C@@H]1C[C@@H]2CN1C(=O)[C@H](C1CCCCC1)NC(=O)Cc1cccc(c1)OCCC(C)(C)O2)C(=O)C(=O)NCC(=O)NCc1ccccc1 (some centres not stated) | –
17 | 70 nM | CCCC(NC(=O)[C@@H]1C[C@@H]2CN1C(=O)[C@H](C(C)CC)NC(=O)Cc1cccc(c1)OCCC(C)(C)O2)C(=O)C(=O)NCC(=O)N[C@H](C(=O)N(C)C)c1ccccc1 (some centres not stated) | –
18 | 46 nM | CCCC(NC(=O)[C@@H]1C[C@@H]2CN1C(=O)[C@H](c1ccccc1)NC(=O)Cc1cccc(c1)OCCC(C)(C)O2)C(=O)C(=O)NCC(=O)N[C@H](C(=O)N(C)C)c1ccccc1 (some centres not stated) | –
19 | 44 nM | CCCC(NC(=O)[C@@H]1C[C@@H]2CN1C(=O)[C@H](C1CCCCC1)NC(=O)Cc1cccc(c1)OCCCO2)C(=O)C(=O)NCC(=O)N[C@H](C(=O)OC(C)(C)C)c1ccccc1 (some centres not stated) | –
20 | 17 nM | CCCC(NC(=O)[C@@H]1C[C@@H]2CN1C(=O)[C@H](C(C)(C)C)NC(=O)Cc1cccc(c1)OCCC(C)(C)O2)C(=O)C(=O)NCC(=O)N[C@H](C(=O)N(C)C)c1ccccc1 (some centres not stated) | Ratio Ki [5]: 306; IC50 (Hepatitis C virus): 200 nM
21 | 6 nM | CCCC(NC(=O)[C@@H]1C[C@@H]2CN1C(=O)[C@H](C1CCCCC1)NC(=O)Cc1cccc(c1)OCCC(C)(C)O2)C(=O)C(=O)NCC(=O)N[C@H](C(=O)N(C)C)c1ccccc1 (some centres not stated) | bioavailability [6]: 77%; AUC [1]: 16.5 µM·h; AUC [2]: 0.46 µM·h; bioavailability [3]: 2.1%; Ratio Ki [5]: 107; AUC [4]: 2.2 µM·h; IC50 (Hepatitis C virus): 130 nM
22 | 40 nM | CCCC(NC(=O)[C@@H]1C[C@@H]2CN1C(=O)[C@H](C1Cc3ccccc3C1)NC(=O)Cc1cccc(c1)OCCC(C)(C)O2)C(=O)C(=O)NCC(=O)N[C@H](C(=O)N(C)C)c1ccccc1 (some centres not stated) | –
23 | 10 nM | CCCC(NC(=O)[C@@H]1C[C@@H]2CN1C(=O)[C@H](C1CCCCC1)NC(=O)Cc1cccc(c1)OCCCO2)C(=O)C(=O)NCC(=O)N[C@H](C(=O)O)c1ccccc1 (some centres not stated) | –
24 | 8 nM | CCC[C@H](NC(=O)[C@@H]1C[C@@H]2CN1C(=O)[C@H](C1CCCCC1)NC(=O)Cc1cccc(c1)OCCCO2)C(=O)C(=O)NCC(=O)N[C@H](C(=O)N(C)C)c1ccccc1 | bioavailability [6]: 90%; AUC [1]: 41.6 µM·h; AUC [2]: 1.5 µM·h; bioavailability [3]: 3%; Ratio Ki [5]: 46; AUC [4]: 23.1 µM·h; IC50 (Hepatitis C virus): 400 nM
25 | 19 nM | CCCC(NC(=O)[C@@H]1C[C@@H]2CN1C(=O)[C@H](C(C)C)NC(=O)Cc1cccc(c1)OCCC(C)(C)O2)C(=O)C(=O)NCC(=O)N[C@H](C(=O)N(C)C)c1ccccc1 (some centres not stated) | –
